Tests used:
[1] = test system: Ramos; assay: Induction of apoptosis in human Ramos cells assessed as late apoptotic cells at 3 uM measured after 15 mins by Annexin-V-APC staining-based flow cytometric analysis (reference value: 1.85 %); format: functional
[2] = test system: Raji; assay: Cell cycle arrest in human Raji cells assessed as accumulation at G0/G1 phase at 1 uM measured after 48 hrs by propidium iodide/RNase staining based flow cytometric analysis (reference value: 48.68 %); format: functional
[3] = test system: Ramos; assay: Induction of apoptosis in human Ramos cells assessed as early apoptotic cells at 3 uM measured after 15 mins by Annexin-V-APC staining-based flow cytometric analysis (reference value: 0.14 %); format: functional
[4] = test system: Ramos; assay: Induction of apoptosis in human Ramos cells assessed as late apoptotic cells at 5 uM measured after 15 mins by Annexin-V-APC staining-based flow cytometric analysis (reference value: 1.85 %); format: functional
[5] = test system: Ramos; assay: Induction of apoptosis in human Ramos cells assessed as necrotic cells at 1 uM measured after 15 mins by Annexin-V-APC staining-based flow cytometric analysis (reference value: 1.50 %); format: functional
[6] = test system: Ramos; assay: Induction of apoptosis in human Ramos cells assessed as early apoptotic cells at 0.1 uM measured after 15 mins by Annexin-V-APC staining-based flow cytometric analysis (reference value: 0.14 %); format: functional
[7] = test system: Ramos; assay: Induction of apoptosis in human Ramos cells assessed as early apoptotic cells at 1 uM measured after 15 mins by Annexin-V-APC staining-based flow cytometric analysis (reference value: 0.14 %); format: functional
[8] = biological target: Tyrosine-protein kinase BTK (Homo sapiens, UniProt Q06187); assay: Inhibition of human recombinant full length N-terminal His tagged BTK expressed in baculovirus infected Sf9 cells using poly (Glu,Tyr) 4:1 as substrate measured after 60 mins in presence of ATP by ADP-Glo kinase assay
[9] = test system: Ramos; assay: Induction of apoptosis in human Ramos cells assessed as necrotic cells at 3 uM measured after 15 mins by Annexin-V-APC staining-based flow cytometric analysis (reference value: 1.50 %); format: functional
[10] = test system: Raji; assay: Cell cycle arrest in human Raji cells assessed as accumulation at G2/M phase at 5 uM measured after 48 hrs by propidium iodide/RNase staining based flow cytometric analysis (reference value: 18.14 %); format: functional
[11] = test system: Ramos; assay: Cell cycle arrest in human Ramos cells assessed as accumulation at G2/M phase at 0.1 uM measured after 48 hrs by propidium iodide/RNase staining based flow cytometric analysis (reference value: 5.98 %); format: functional
[12] = test system: Raji; assay: Induction of apoptosis in human Raji cells assessed as necrotic cells at 3 uM measured after 15 mins by Annexin-V-APC staining-based flow cytometric analysis (reference value: 1.87 %); format: functional
[13] = test system: Raji; assay: Cell cycle arrest in human Raji cells assessed as accumulation at G0/G1 phase at 0.1 uM measured after 48 hrs by propidium iodide/RNase staining based flow cytometric analysis (reference value: 48.68 %); format: functional
[14] = test system: Raji; assay: Cell cycle arrest in human Raji cells assessed as accumulation at S phase at 0.1 uM measured after 48 hrs by propidium iodide/RNase staining based flow cytometric analysis (reference value: 33.18 %); format: functional
[15] = test system: Raji; assay: Cell cycle arrest in human Raji cells assessed as accumulation at G0/G1 phase at 5 uM measured after 48 hrs by propidium iodide/RNase staining based flow cytometric analysis (reference value: 48.68 %); format: functional
[16] = test system: Raji; assay: Induction of apoptosis in human Raji cells assessed as viable cells at 0.1 uM measured after 15 mins by Annexin-V-APC staining-based flow cytometric analysis (reference value: 97.5 %); format: functional; details: 0.25 h, read-out: Activity
[17] = test system: Raji; assay: Induction of apoptosis in human Raji cells assessed as necrotic cells at 0.1 uM measured after 15 mins by Annexin-V-APC staining-based flow cytometric analysis (reference value: 1.87 %); format: functional
[18] = test system: Ramos; assay: Induction of apoptosis in human Ramos cells assessed as viable cells at 1 uM measured after 15 mins by Annexin-V-APC staining-based flow cytometric analysis (reference value: 96.5 %); format: functional; details: 0.25 h, read-out: Activity
[19] = test system: Raji; assay: Induction of apoptosis in human Raji cells assessed as late apoptotic cells at 5 uM measured after 15 mins by Annexin-V-APC staining-based flow cytometric analysis (reference value: 0.57 %); format: functional
[20] = test system: Ramos; assay: Antiproliferative activity against human Ramos cells measured after 72 hrs by CCK-8 assay; format: functional, cell-based
Method in brief: (§1)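 Ramos or Raji cells in RPMI-1640 with 10% FBS and 1% penicillin-streptomycin at 37 °C, 5% CO2. Seeded at 2000–3000 cells/well one day before compound addition. Exposure 72 h, then CCK-8 with absorbance at 450 nm. […] Single-point inhibition at 40 µM reported as mean ± standard deviation.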

[21] = test system: Raji; assay: Induction of apoptosis in human Raji cells assessed as viable cells at 1 uM measured after 15 mins by Annexin-V-APC staining-based flow cytometric analysis (reference value: 97.5 %); format: functional; details: 0.25 h, read-out: Activity
[22] = test system: Raji; assay: Antiproliferative activity against human Raji cells at 40 uM measured after 72 hrs by CCK-8 assay relative to control; format: functional; details: Homo sapiens, Raji, 72 h; method in brief: as §1
[23] = test system: Ramos; assay: Induction of apoptosis in human Ramos cells assessed as early apoptotic cells at 5 uM measured after 15 mins by Annexin-V-APC staining-based flow cytometric analysis (reference value: 0.14 %); format: functional
[24] = test system: Ramos; assay: Cell cycle arrest in human Ramos cells assessed as accumulation at G2/M phase at 5 uM measured after 48 hrs by propidium iodide/RNase staining based flow cytometric analysis (reference value: 5.98 %); format: functional
[25] = test system: Ramos; assay: Cell cycle arrest in human Ramos cells assessed as accumulation at S phase at 5 uM measured after 48 hrs by propidium iodide/RNase staining based flow cytometric analysis (reference value: 56.35 %); format: functional
[26] = test system: Ramos; assay: Induction of apoptosis in human Ramos cells assessed as necrotic cells at 5 uM measured after 15 mins by Annexin-V-APC staining-based flow cytometric analysis (reference value: 1.50 %); format: functional
[27] = test system: Ramos; assay: Cell cycle arrest in human Ramos cells assessed as accumulation at G0/G1 phase at 5 uM measured after 48 hrs by propidium iodide/RNase staining based flow cytometric analysis (reference value: 37.66 %); format: functional
[28] = test system: Ramos; assay: Induction of apoptosis in human Ramos cells assessed as viable cells at 0.1 uM measured after 15 mins by Annexin-V-APC staining-based flow cytometric analysis (reference value: 96.5 %); format: functional; details: 0.25 h, read-out: Activity

Chain of Tyrosine-protein kinase BTK (Q06187 whole entry): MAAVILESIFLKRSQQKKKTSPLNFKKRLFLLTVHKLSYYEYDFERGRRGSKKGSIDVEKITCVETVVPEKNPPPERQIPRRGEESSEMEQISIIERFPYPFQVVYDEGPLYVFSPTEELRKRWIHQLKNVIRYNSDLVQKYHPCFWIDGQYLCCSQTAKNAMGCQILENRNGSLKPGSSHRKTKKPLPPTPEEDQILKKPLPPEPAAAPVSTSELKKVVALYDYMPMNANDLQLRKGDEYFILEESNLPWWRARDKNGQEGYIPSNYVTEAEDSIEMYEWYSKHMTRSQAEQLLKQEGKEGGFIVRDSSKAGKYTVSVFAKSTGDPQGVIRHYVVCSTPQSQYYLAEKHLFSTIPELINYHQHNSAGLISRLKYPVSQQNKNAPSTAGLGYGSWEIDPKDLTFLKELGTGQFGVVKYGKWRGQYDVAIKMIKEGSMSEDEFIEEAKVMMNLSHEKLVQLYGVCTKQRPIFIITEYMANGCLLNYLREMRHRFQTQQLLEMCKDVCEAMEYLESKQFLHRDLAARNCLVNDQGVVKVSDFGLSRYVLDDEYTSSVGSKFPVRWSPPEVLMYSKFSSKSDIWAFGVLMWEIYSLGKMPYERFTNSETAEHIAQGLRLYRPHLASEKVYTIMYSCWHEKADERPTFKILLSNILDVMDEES

Question: Which results are given for `CN1CCN(c2ccc(Nc3nc(-c4cccc(NC(=O)c5ccc(F)c(Cl)c5)c4)sc3C(N)=O)cc2)CC1`?
Answer: Activity [1]: 6.43%; Activity [2]: 54%; Activity [3]: 0.052%; Activity [4]: 72.4%; Activity [5]: 2.04%; Activity [6]: 0.072%; Activity [7]: 0.051%; IC50 [8]: 0.09 µM; Activity [9]: 6.17%; Activity [10]: 16.19%; Activity [11]: 8.33%; Activity [12]: 2.91%; Activity [13]: 47.04%; Activity [14]: 33.63%; Activity [15]: 82.55%; viability at 0.1 µM [16]: 97.8%; Activity [17]: 1.76%; viability at 1 µM [18]: 95.7%; Activity [19]: 67.7%; IC50 [20]: 4.83 µM; viability at 1 µM [21]: 97.6%; inhibition at 40 µM [22]: 94.4%; Activity [23]: 0.28%; Activity [24]: 2.17%; Activity [25]: 14.14%; Activity [26]: 25.7%; Activity [27]: 83.68%; viability at 0.1 µM [28]: 96.4%

Reference: ChEMBL document CHEMBL4359830, “Discovery and structure-activity relationship of novel diphenylthiazole derivatives as BTK inhibitor with potent activity against B cell lymphoma cell lines” (Eur J Med Chem, 2019)
